# Assay results from ChEMBL document CHEMBL1132701, “Orally active isoxazoline glycoprotein IIb/IIIa antagonists with extended duration of action” (J Med Chem, 1999).
# How the values were obtained:
# Canis familiaris [1] = experiment: Inhibition of ex vivo platelet aggregation in dogs after 24 hr of administration of iv bolus dose of 0.025 mg/kg; type: functional; settings: Canis lupus familiaris
# Summary of the method: (§1)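 Dogs received an iv bolus, mostly 0.025 mg/kg, with some tested at 0.05 mg/kg. Blood was sampled at 1, 5 and 24 h postdose. Ex vivo platelet aggregation was stimulated with ADP (100 μM) and reported as % inhibition; n = 2.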
# Homo sapiens = species on record: Homo sapiens; experiment: The compound was tested for their ability to inhibit ADP-stimulated platelet aggregation in human platelet rich plasma; type: functional
# Summary of the method: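 IC50 for inhibition of ADP-induced aggregation in human platelet-rich plasma, determined in three donors.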
# Canis familiaris [2] = species on record: Canis familiaris; experiment: The compound was tested for their ability to inhibit ADP-stimulated platelet aggregation in dog platelet rich plasma; type: functional; settings: Canis lupus familiaris
# [3] = molecular target: Integrin alpha-IIb/beta-3 (Canis familiaris); experiment: Dissociation constant for activated Fibrinogen Receptor
# [4] = molecular target: Integrin alpha-IIb/beta-3 (Canis familiaris); experiment: Dissociation constant for unactivated Fibrinogen Receptor
# Canis familiaris [5] = experiment: Inhibition of ex vivo platelet aggregation in dogs after 6 hr of administration of oral dose of 0.1 mg/kg; settings: Canis lupus familiaris
# Canis familiaris [6] = experiment: Inhibition of ex vivo platelet aggregation in dogs after 1 hr of administration of oral dose of 0.1 mg/kg; settings: Canis lupus familiaris
# Canis familiaris [7] = experiment: Inhibition of ex vivo platelet aggregation in dogs after 24 hr of administration of oral dose of 0.1 mg/kg; settings: Canis lupus familiaris
# Canis familiaris [8] = experiment: Compounds having IC50 values less than 100 nM in the PRP assay were assessed for their ability to inhibit ex vivo platelet aggregation in dogs after 5 hr of administration of iv bolus dose of 0.025 mg/kg; type: functional; settings: Canis lupus familiaris; summary of the method: as §1
# [9] = molecular target: Integrin alpha-IIb/beta-3 (Canis familiaris); experiment: Dissociation constant for unactivated Fibrinogen Receptor; remark: listed apart in the source
# Canis familiaris [10] = experiment: Inhibition of ex vivo platelet aggregation in dogs after 24 hr of administration of iv bolus dose of 0.05 mg/kg; type: functional; settings: Canis lupus familiaris; summary of the method: as §1
# Canis familiaris [11] = experiment: Inhibition of ex vivo platelet aggregation in dogs after 2 hr of administration of oral dose of 0.1 mg/kg; settings: Canis lupus familiaris
# Canis familiaris [12] = experiment: Inhibition of ex vivo platelet aggregation in dogs after 6 hr of administration of oral dose of 0.1 mg/kg; settings: Canis lupus familiaris; remark: listed apart in the source
# Canis familiaris [13] = experiment: Inhibition of ex vivo platelet aggregation in dogs after 24 hr of administration of oral dose of 0.1 mg/kg; type: functional; settings: Canis lupus familiaris
# Canis familiaris [14] = experiment: Inhibition of ex vivo platelet aggregation in dogs after 1 hr of administration of oral dose of 0.1 mg/kg; type: functional; settings: Canis lupus familiaris
# Integrin alpha-V/beta-3 = Integrin alpha-V/beta-3 (Homo sapiens, UniProt P05106+P06756); experiment: Inhibitory activity against […] integrin; type: protein-complex assay
# Integrin alpha-4/beta-1 = Integrin alpha-4/beta-1 (Homo sapiens, UniProt P05556+P13612); experiment: Inhibitory activity against alpha4-beta1 integrin; type: protein-complex assay
# [15] = molecular target: Integrin alpha-V/beta-5 (Homo sapiens) (UniProt P06756+P18084); experiment: Inhibitory activity against alphaV-beta5 integrin at 10 uM; type: protein-complex assay
# [16] = molecular target: Integrin alpha-5/beta-1 (Homo sapiens) (UniProt P05556+P08648); experiment: Inhibitory activity against alpha5-beta1 integrin at 10 uM
# Canis familiaris [17] = experiment: Inhibition of ex vivo platelet aggregation in dogs after 6 hr of administration of oral dose of 0.1 mg/kg; settings: Canis lupus familiaris; remark: listed apart in the source
# Integrin alpha-4/beta-1, sequence (P05556 whole entry): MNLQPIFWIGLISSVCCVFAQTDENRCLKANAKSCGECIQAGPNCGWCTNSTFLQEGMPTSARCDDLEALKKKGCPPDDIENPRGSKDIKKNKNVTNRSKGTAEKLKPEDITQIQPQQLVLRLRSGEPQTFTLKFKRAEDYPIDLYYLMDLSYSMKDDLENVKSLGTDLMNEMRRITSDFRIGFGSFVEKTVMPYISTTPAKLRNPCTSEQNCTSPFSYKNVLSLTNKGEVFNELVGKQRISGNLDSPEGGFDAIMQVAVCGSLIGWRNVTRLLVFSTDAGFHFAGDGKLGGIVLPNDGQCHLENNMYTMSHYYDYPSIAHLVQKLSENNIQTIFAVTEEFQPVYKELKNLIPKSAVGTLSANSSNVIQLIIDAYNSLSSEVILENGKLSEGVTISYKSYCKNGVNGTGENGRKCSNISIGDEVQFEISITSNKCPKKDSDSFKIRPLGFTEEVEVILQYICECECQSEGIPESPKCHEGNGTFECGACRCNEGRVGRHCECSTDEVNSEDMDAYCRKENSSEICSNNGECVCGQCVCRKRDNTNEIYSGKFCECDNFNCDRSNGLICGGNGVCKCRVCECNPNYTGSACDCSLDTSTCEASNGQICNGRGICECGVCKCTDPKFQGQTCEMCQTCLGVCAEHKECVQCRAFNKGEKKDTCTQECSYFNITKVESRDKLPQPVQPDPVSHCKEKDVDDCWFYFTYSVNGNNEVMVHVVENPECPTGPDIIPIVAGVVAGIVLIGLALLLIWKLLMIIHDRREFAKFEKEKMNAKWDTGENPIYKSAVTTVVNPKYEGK
# Integrin alpha-4/beta-1, sequence (P13612 whole entry): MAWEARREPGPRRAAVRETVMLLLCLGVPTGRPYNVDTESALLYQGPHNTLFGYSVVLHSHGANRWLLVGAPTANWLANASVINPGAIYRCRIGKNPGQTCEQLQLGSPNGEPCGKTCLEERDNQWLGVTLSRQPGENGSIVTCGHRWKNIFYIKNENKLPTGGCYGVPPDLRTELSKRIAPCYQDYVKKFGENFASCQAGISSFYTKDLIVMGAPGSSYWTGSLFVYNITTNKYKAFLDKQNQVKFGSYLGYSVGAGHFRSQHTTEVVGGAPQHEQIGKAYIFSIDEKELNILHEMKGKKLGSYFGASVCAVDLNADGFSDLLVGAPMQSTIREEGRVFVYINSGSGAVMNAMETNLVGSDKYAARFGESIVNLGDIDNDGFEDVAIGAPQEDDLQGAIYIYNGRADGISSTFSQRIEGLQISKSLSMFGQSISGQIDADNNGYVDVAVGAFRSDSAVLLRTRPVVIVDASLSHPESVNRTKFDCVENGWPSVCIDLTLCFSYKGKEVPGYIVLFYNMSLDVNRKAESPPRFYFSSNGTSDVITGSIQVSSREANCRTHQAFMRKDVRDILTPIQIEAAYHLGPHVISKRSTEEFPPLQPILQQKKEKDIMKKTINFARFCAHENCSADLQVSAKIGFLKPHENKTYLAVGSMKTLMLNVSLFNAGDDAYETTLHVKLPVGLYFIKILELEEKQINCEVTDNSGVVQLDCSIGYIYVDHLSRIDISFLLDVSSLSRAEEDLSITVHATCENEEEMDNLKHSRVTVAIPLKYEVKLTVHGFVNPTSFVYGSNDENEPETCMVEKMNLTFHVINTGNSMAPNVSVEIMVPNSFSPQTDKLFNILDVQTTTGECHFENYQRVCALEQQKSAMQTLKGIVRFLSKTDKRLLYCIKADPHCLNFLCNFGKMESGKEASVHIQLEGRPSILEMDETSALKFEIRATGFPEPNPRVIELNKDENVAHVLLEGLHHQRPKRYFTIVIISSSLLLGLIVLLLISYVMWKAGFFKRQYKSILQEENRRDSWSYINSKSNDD
# Integrin alpha-V/beta-3, sequence (P05106 27-788 limits assumed): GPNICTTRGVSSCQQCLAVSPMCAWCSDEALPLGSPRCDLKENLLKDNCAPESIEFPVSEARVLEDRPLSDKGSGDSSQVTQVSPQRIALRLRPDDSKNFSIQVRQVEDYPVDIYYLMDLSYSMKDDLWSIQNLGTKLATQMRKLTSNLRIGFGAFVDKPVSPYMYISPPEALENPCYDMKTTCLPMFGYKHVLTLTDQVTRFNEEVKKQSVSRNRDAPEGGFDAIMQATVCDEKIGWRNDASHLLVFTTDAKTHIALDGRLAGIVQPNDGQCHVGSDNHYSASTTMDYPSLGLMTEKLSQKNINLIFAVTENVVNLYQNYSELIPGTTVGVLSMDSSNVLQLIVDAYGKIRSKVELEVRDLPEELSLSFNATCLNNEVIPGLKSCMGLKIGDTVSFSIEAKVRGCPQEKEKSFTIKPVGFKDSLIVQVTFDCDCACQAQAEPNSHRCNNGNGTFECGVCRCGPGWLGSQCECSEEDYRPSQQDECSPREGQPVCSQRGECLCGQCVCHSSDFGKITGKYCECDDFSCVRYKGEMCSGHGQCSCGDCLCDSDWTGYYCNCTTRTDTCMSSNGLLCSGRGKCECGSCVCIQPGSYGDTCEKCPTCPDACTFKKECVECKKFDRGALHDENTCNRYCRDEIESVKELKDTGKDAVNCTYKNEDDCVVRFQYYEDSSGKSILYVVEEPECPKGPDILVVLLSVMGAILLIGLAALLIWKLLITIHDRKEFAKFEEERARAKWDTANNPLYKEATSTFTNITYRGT
# Integrin alpha-V/beta-3, sequence (P06756 31-889 limits assumed): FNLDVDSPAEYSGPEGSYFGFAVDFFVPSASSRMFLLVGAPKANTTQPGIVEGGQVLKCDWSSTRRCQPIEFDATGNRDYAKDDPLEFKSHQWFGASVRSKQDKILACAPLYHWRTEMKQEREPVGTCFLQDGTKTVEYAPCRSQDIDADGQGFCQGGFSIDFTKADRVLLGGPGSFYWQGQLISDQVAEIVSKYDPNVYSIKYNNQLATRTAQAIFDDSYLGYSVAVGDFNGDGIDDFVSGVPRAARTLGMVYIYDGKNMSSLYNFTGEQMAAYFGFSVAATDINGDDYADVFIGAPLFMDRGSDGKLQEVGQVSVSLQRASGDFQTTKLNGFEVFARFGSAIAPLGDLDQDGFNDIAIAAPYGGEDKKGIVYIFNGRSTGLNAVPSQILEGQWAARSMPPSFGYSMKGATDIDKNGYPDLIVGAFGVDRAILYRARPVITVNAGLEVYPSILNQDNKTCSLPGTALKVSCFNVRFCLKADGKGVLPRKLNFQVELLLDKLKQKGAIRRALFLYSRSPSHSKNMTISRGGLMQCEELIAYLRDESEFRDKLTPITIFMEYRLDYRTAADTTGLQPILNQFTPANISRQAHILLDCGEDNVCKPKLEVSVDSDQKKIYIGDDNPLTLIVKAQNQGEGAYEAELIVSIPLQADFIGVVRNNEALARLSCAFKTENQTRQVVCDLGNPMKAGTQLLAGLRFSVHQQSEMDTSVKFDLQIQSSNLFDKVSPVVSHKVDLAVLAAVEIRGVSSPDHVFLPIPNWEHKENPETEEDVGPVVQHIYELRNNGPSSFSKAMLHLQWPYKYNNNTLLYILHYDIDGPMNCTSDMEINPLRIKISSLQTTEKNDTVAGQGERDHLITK
# Integrin alpha-V/beta-3, sequence (P06756 891-1048 limits assumed): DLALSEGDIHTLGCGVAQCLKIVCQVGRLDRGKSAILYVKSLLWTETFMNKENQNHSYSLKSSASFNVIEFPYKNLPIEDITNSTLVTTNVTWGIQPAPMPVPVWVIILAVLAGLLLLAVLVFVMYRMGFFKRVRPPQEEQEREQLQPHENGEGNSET
smiles,measurement,setting,value
Cc1noc(C)c1S(=O)(=O)N[C@@H](CNC(=O)CC1CC(c2ccc(C(=N)N)cc2)=NO1)C(=O)O (stereo partly drawn),inhibition in vivo at 0.025 mg/kg,Canis familiaris [1],33%
same,IC50,Homo sapiens,0.034 µM
Cc1noc(C)c1S(=O)(=O)N[C@@H](CNC(=O)C[C@@H]1CC(c2ccc(C(=N)N)cc2)=NO1)C(=O)O,IC50,Canis familiaris [2],0.021 µM
same,IC50,Homo sapiens,0.029 µM
same,Kd,[3],0.0027 µM
same,Kd,[4],0.0037 µM
Cc1cccc(S(=O)(=O)N[C@@H](CNC(=O)C[C@H]2CC(c3ccc(C(=N)N)cc3)=NO2)C(=O)O)c1,inhibition in vivo at 0.025 mg/kg,Canis familiaris [1],24%
same,IC50,Homo sapiens,0.025 µM
same,inhibition in vivo at 0.1 mg/kg,Canis familiaris [5],94%
same,inhibition in vivo at 0.1 mg/kg,Canis familiaris [6],78%
same,inhibition in vivo at 0.1 mg/kg,Canis familiaris [7],60%
N=C(N)c1ccc(C2=NO[C@@H](CC(=O)NC[C@H](NS(=O)(=O)c3ccccc3C(F)(F)F)C(=O)O)C2)cc1,IC50,Homo sapiens,0.089 µM
Cc1ccccc1S(=O)(=O)N[C@@H](CNC(=O)CC1CC(c2ccc(C(=N)N)cc2)=NO1)C(=O)O (stereo partly drawn),inhibition in vivo at 0.025 mg/kg,Canis familiaris [8],97%
same,inhibition in vivo at 0.025 mg/kg,Canis familiaris [1],99%
same,IC50,Homo sapiens,0.041 µM
N=C(N)c1ccc(C2=NOC(CC(=O)NC[C@H](NS(=O)(=O)c3cccc4ccccc34)C(=O)O)C2)cc1 (stereo partly drawn),IC50,Homo sapiens,0.055 µM
N=C(N)c1ccc(C2=NOC(CC(=O)NC[C@H](NS(=O)(=O)NCCc3ccccc3)C(=O)O)C2)cc1 (stereo partly drawn),IC50,Homo sapiens,0.07 µM
Cc1nc(C)c(S(=O)(=O)N[C@@H](CNC(=O)CC2CC(c3ccc(C(=N)N)cc3)=NO2)C(=O)O)s1 (stereo partly drawn),inhibition in vivo at 0.025 mg/kg,Canis familiaris [8],54%
same,inhibition in vivo at 0.025 mg/kg,Canis familiaris [1],8%
same,IC50,Homo sapiens,0.036 µM
CN(Cc1ccccc1)S(=O)(=O)N[C@@H](CNC(=O)CC1CC(c2ccc(C(=N)N)cc2)=NO1)C(=O)O (stereo partly drawn),IC50,Homo sapiens,0.086 µM
Cc1cccc(S(=O)(=O)N[C@@H](CNC(=O)Cc2cc(-c3ccc(C(=N)N)cc3)no2)C(=O)O)c1,IC50,Homo sapiens,0.069 µM
CCCS(=O)(=O)N[C@@H](CNC(=O)CC1CC(c2ccc(C(=N)N)cc2)=NO1)C(=O)O (stereo partly drawn),IC50,Homo sapiens,0.017 µM
N=C(N)c1ccc(C2=NOC(CC(=O)NC[C@H](NS(=O)(=O)c3ccccc3C(F)(F)F)C(=O)O)C2)cc1 (stereo partly drawn),inhibition in vivo at 0.025 mg/kg,Canis familiaris [1],45%
Cc1ccc(S(=O)(=O)N[C@@H](CNC(=O)CC2CC(c3ccc(C(=N)N)cc3)=NO2)C(=O)O)cc1 (stereo partly drawn),IC50,Homo sapiens,0.037 µM
Cc1noc(C)c1S(=O)(=O)N[C@H](CNC(=O)C[C@H]1CC(c2ccc(C(=N)N)cc2)=NO1)C(=O)O,IC50,Canis familiaris [2],0.025 µM
same,IC50,Homo sapiens,0.023 µM
same,Kd,[3],0.0059 µM
same,Kd,[9],0.0241 µM
N=C(N)c1ccc(C2=NOC(CC(=O)NC[C@H](NS(=O)(=O)c3ccccc3Br)C(=O)O)C2)cc1 (stereo partly drawn),inhibition in vivo at 0.05 mg/kg,Canis familiaris [10],100%
same,IC50,Homo sapiens,0.036 µM
N=C(N)c1ccc(C2=NOC(CC(=O)NC[C@H](NS(=O)(=O)c3cccc(Br)c3)C(=O)O)C2)cc1 (stereo partly drawn),IC50,Homo sapiens,0.06 µM
Cc1ccccc1S(=O)(=O)N[C@@H](CNC(=O)C[C@@H]1CC(c2ccc(C(=N)N)cc2)=NO1)C(=O)O,IC50,Homo sapiens,0.11 µM
N=C(N)c1ccc(C2=NOC(CC(=O)NC[C@H](NS(=O)(=O)c3ccc(C(F)(F)F)cc3)C(=O)O)C2)cc1 (stereo partly drawn),IC50,Homo sapiens,0.17 µM
CC(=O)Nc1cnc(S(=O)(=O)N[C@@H](CNC(=O)CC2CC(c3ccc(C(=N)N)cc3)=NO2)C(=O)O)s1 (stereo partly drawn),inhibition in vivo at 0.025 mg/kg,Canis familiaris [1],68%
same,IC50,Homo sapiens,0.053 µM
CCCCS(=O)(=O)N[C@@H](CNC(=O)CC1CC(c2ccc(C(=N)N)cc2)=NO1)C(=O)O (stereo partly drawn),IC50,Homo sapiens,0.042 µM
Cc1ccc(NS(=O)(=O)N[C@@H](CNC(=O)CC2CC(c3ccc(C(=N)N)cc3)=NO2)C(=O)O)cc1 (stereo partly drawn),IC50,Homo sapiens,0.072 µM
N=C(N)c1ccc(C2=NOC(CC(=O)NC[C@H](NS(=O)(=O)c3cccc4nsnc34)C(=O)O)C2)cc1 (stereo partly drawn),inhibition in vivo at 0.025 mg/kg,Canis familiaris [1],0%
same,IC50,Homo sapiens,0.091 µM
N=C(N)c1ccc(C2=NOC(CC(=O)NC[C@H](NS(=O)(=O)c3cccc(C(F)(F)F)c3)C(=O)O)C2)cc1 (stereo partly drawn),IC50,Homo sapiens,0.12 µM
N=C(N)c1ccc(C2=NO[C@@H](CC(=O)NC[C@H](NS(=O)(=O)c3ccccc3Br)C(=O)O)C2)cc1,IC50,Homo sapiens,0.036 µM
same,inhibition in vivo at 0.1 mg/kg,Canis familiaris [11],29%
same,inhibition in vivo at 0.1 mg/kg,Canis familiaris [12],73%
same,inhibition in vivo at 0.1 mg/kg,Canis familiaris [7],40%
N=C(N)c1ccc(C2=NOC(CC(=O)NC[C@H](NS(=O)(=O)c3cccc4cccnc34)C(=O)O)C2)cc1 (stereo partly drawn),inhibition in vivo at 0.025 mg/kg,Canis familiaris [1],67%
same,IC50,Homo sapiens,0.081 µM
Cc1noc(C)c1S(=O)(=O)N[C@H](CNC(=O)C[C@@H]1CC(c2ccc(C(=N)N)cc2)=NO1)C(=O)O,IC50,Canis familiaris [2],0.17 µM
same,IC50,Homo sapiens,0.12 µM
same,Kd,[3],0.186 µM
same,Kd,[9],0.253 µM
N=C(N)c1ccc(C2=NOC(CC(=O)NC[C@H](NS(=O)(=O)c3cnn(-c4ccccc4)c3)C(=O)O)C2)cc1 (stereo partly drawn),IC50,Homo sapiens,0.072 µM
CC(C)NS(=O)(=O)N[C@@H](CNC(=O)CC1CC(c2ccc(C(=N)N)cc2)=NO1)C(=O)O (stereo partly drawn),IC50,Homo sapiens,0.051 µM
Cc1cccc(S(=O)(=O)N[C@@H](CNC(=O)C[C@@H]2CC(c3ccc(C(=N)N)cc3)=NO2)C(=O)O)c1 [listing 1 of 2 here],inhibition in vivo at 0.025 mg/kg,Canis familiaris [1],16%
Cc1cccc(S(=O)(=O)N[C@@H](CNC(=O)C[C@@H]2CC(c3ccc(C(=N)N)cc3)=NO2)C(=O)O)c1 [listing 2 of 2 here],IC50,Homo sapiens,0.035 µM
Cc1noc(C)c1S(=O)(=O)N[C@@H](CNC(=O)C[C@H]1CC(c2ccc(C(=N)N)cc2)=NO1)C(=O)O,inhibition in vivo at 0.1 mg/kg,Canis familiaris [13],75%
same,inhibition in vivo at 0.1 mg/kg,Canis familiaris [14],54%
same,IC50,Canis familiaris [2],0.023 µM
same,IC50,Homo sapiens,0.029 µM
same,IC50,Integrin alpha-V/beta-3,> 10 µM
same,IC50,Integrin alpha-4/beta-1,> 100 µM
same,inhibition,[15],< 15%
same,Kd,[3],0.0006 µM
same,Kd,[4],0.0009 µM
same,inhibition,[16],< 5%
same,inhibition in vivo at 0.1 mg/kg,Canis familiaris [17],88%
N=C(N)c1ccc(C2=NOC(CC(=O)NC[C@H](NS(=O)(=O)c3ccc(Br)cc3)C(=O)O)C2)cc1 (stereo partly drawn),IC50,Homo sapiens,0.051 µM
Cc1cccc(S(=O)(=O)N(C)[C@@H](CNC(=O)C[C@H]2CC(c3ccc(C(=N)N)cc3)=NO2)C(=O)O)c1,IC50,Homo sapiens,0.095 µM
N=C(N)c1ccc(C2=NOC(CC(=O)NC[C@H](NS(=O)(=O)c3ccccc3-c3ccccc3)C(=O)O)C2)cc1 (stereo partly drawn),inhibition in vivo at 0.025 mg/kg,Canis familiaris [1],65%
same,IC50,Homo sapiens,0.08 µM
CCCc1ccc(S(=O)(=O)N[C@@H](CNC(=O)CC2CC(c3ccc(C(=N)N)cc3)=NO2)C(=O)O)cc1 (stereo partly drawn),IC50,Homo sapiens,0.13 µM
CC(C)CNS(=O)(=O)N[C@@H](CNC(=O)CC1CC(c2ccc(C(=N)N)cc2)=NO1)C(=O)O (stereo partly drawn),IC50,Homo sapiens,0.052 µM
Cc1ccccc1S(=O)(=O)N[C@@H](CNC(=O)C[C@H]1CC(c2ccc(C(=N)N)cc2)=NO1)C(=O)O,IC50,Homo sapiens,0.13 µM
same,inhibition in vivo at 0.1 mg/kg,Canis familiaris [12],92%
same,inhibition in vivo at 0.1 mg/kg,Canis familiaris [6],39%
same,inhibition in vivo at 0.1 mg/kg,Canis familiaris [7],65%
N=C(N)c1ccc(C2=NOC(CC(=O)NC[C@H](NS(=O)(=O)Cc3ccccc3)C(=O)O)C2)cc1 (stereo partly drawn),inhibition in vivo at 0.025 mg/kg,Canis familiaris [1],26%
same,IC50,Homo sapiens,0.039 µM
N=C(N)c1ccc(C2=NOC(CC(=O)NC[C@H](NS(=O)(=O)c3ccc4ccccc4c3)C(=O)O)C2)cc1 (stereo partly drawn),IC50,Homo sapiens,0.14 µM
Cn1cnc(S(=O)(=O)N[C@@H](CNC(=O)CC2CC(c3ccc(C(=N)N)cc3)=NO2)C(=O)O)c1 (stereo partly drawn),IC50,Homo sapiens,0.11 µM
N=C(N)c1ccc(C2=NO[C@@H](CC(=O)NC[C@H](NS(=O)(=O)c3ccccc3)C(=O)O)C2)cc1,IC50,Homo sapiens,0.19 µM
N=C(N)c1ccc(C2=NOC(CC(=O)NC[C@H](NS(=O)(=O)c3cccs3)C(=O)O)C2)cc1 (stereo partly drawn),IC50,Homo sapiens,0.024 µM
Cc1ccc(S(=O)(=O)N[C@@H](CNC(=O)CC2CC(c3ccc(C(=N)N)cc3)=NO2)C(=O)O)o1 (stereo partly drawn),IC50,Homo sapiens,0.16 µM
